pKi: −log10 of the molar value.
Tests used:
[1] = test system: Escherichia coli; assay: Inhibition of Escherichia coli DHDPS-catalyzed condensation of pyruvate and aspartate semi-aldehyde at 5 mM measured after 1 min by UV-spectrophotometric analysis
Outline: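 E. coli DHDPS in 200 mM HEPES pH 8.0 was pre-incubated 1 min with inhibitor (from 100% DMSO; final 5 mM), with a DMSO-only control. Activity was then read by the coupled DHDPR assay, following NADPH oxidation at 340 nm at 30 °C. The result is % inhibition relative to the control.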

[2] = (§1) Inhibition of Escherichia coli DHDPS-catalyzed condensation of pyruvate and aspartate semi-aldehyde by UV-spectrophotometric analysis; settings: read-out: Ki(app)
Outline: (§2)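 Time-dependent assay: DHDPS in HEPES pH 8.0 (raised to 500 mM for the acidic inhibitor) was pre-incubated with inhibitor at 0.5–25 mM. Aliquots were serially diluted before adding to substrates, and residual rate was measured by DHDPR/NADPH coupling at 340 nm at 30 °C. Decay curves of v_t/v_0 were fitted per Copeland. Ki app came from a y-intercept isotherm midpoint, and Ki* app from k_obs versus [I].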

[3] = test system: Escherichia coli; assay: Inhibition of Escherichia coli DHDPS-catalyzed condensation of pyruvate and aspartate semi-aldehyde at 50 mM after 60 mins by UV-spectrophotometric analysis
[4] = test system: Escherichia coli; assay: as §1; settings: TDE = time-dependent effect; outline: as §2

| SMILES | inhibition [1] | pKi [2] | inhibition [3] | inhibition [4] |
| --- | --- | --- | --- | --- |
| COC(=O)C(=O)c1cccc(C(=O)C(=O)OC)c1 | 2% | – | – | – |
| O=C(O)C(=O)c1cccc(C(=O)C(=O)O)c1 | 49% | 2.53 | – | – |
| O=C(O)/C(=N\O)c1cccc(/C(=N/O)C(=O)O)c1 | 23% | – | 34% | – |
| COC(=O)C(=O)c1cccc(C(=O)C(=O)OC)c1O | 10% | 4.40 | – | tde |
| O=C(O)C(=O)c1cccc(C(=O)C(=O)O)c1O | 10% | 3.54 | – | tde |
| COC(=O)/C(=N\O)c1cccc(/C(=N/O)C(=O)OC)c1 | 15% | 3.48 | – | – |

Source: ChEMBL document CHEMBL1955825, “1,3-Phenylene bis(ketoacid) derivatives as inhibitors of Escherichia coli dihydrodipicolinate synthase” (Bioorg Med Chem, 2012)
